In ChEMBL document CHEMBL3044834, “Novel protoporphyrinogen oxidase inhibitors: 3H-pyrazolo[3,4-d][1,2,3]triazin-4-one derivatives” (J Agric Food Chem, 2008):

System: Echinochloa crus-galli
Test: Herbicidal activity against Echinochloa crus-galli (barnyard grass) assessed as inhibition of fresh weed plant weight at 1500 g/ha using pre-emergence treatment protocol
Format: functional

Row | SMILES | inhibition at 1500 g/ha [%]
1 | C#CCN1C(=O)COc2cc(F)c(-n3nnc4c(cnn4CCC)c3=O)cc21 | 95.4

System: Digitaria sanguinalis
Test: Herbicidal activity against Digitaria sanguinalis (hairy crabgrass) assessed as inhibition of fresh weed plant weight at 750 g/ha using post-emergence treatment protocol
Format: functional
In short: (§1)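 Test compounds made up as emulsions by dissolving in 100 µL N,N-dimethylformamide, then adding a little Tween 20 and water. For post-emergence, weed seedlings at one leaf and one stem were sprayed at the same rates as the pre-emergence test. Fresh weight was recorded 15 days after treatment and expressed as percent inhibition versus controls. All treatments were run in triplicate.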

Row | SMILES | inhibition at 750 g/ha [%]
2 | C#CCN1C(=O)COc2cc(F)c(-n3nnc4c(cnn4CCC)c3=O)cc21 | 16.7

System: Amaranthus retroflexus
Test: Herbicidal activity against Amaranthus retroflexus assessed as inhibition of fresh weed plant weight at 750 g/ha using pre-emergence treatment protocol
Format: functional
In short: as §1

Row | SMILES | inhibition at 750 g/ha [%]
3 | C#CCN1C(=O)COc2cc(F)c(-n3nnc4c(cnn4CCC)c3=O)cc21 | 100

System: Amaranthus retroflexus
Test: Herbicidal activity against Amaranthus retroflexus assessed as inhibition of fresh weed plant weight at 375 g/ha using post-emergence treatment protocol
Format: functional
In short: as §1

Row | SMILES | inhibition at 375 g/ha [%]
4 | C#CCN1C(=O)COc2cc(F)c(-n3nnc4c(cnn4CCC)c3=O)cc21 | 41.5

System: Brassica rapa subsp. oleifera
Test: Herbicidal activity against Brassica rapa subsp. oleifera assessed as inhibition of fresh weed plant weight at 187.5 g/ha using post-emergence treatment protocol
Format: functional
In short: as §1

Row | SMILES | inhibition at 187.5 g/ha [%]
5 | C#CCN1C(=O)COc2cc(F)c(-n3nnc4c(cnn4CCC)c3=O)cc21 | 35.4

System: Echinochloa crus-galli
Test: Herbicidal activity against Echinochloa crus-galli (barnyard grass) assessed as inhibition of fresh weed plant weight at 375 g/ha using pre-emergence treatment protocol
Format: functional
In short: as §1

Row | SMILES | inhibition at 375 g/ha [%]
6 | C#CCN1C(=O)COc2cc(F)c(-n3nnc4c(cnn4CCC)c3=O)cc21 | 80.1

System: Digitaria sanguinalis
Test: Herbicidal activity against Digitaria sanguinalis (hairy crabgrass) assessed as inhibition of fresh weed plant weight at 1500 g/ha using post-emergence treatment protocol
Format: functional
In short: as §1

Row | SMILES | inhibition at 1500 g/ha [%]
7 | C#CCN1C(=O)COc2cc(F)c(-n3nnc4c(cnn4CCC)c3=O)cc21 | 33.9

System: Digitaria sanguinalis
Test: Herbicidal activity against Digitaria sanguinalis (hairy crabgrass) assessed as inhibition of fresh weed plant weight at 375 g/ha using post-emergence treatment protocol
Format: functional
In short: as §1

Row | SMILES | inhibition at 375 g/ha [%]
8 | C#CCN1C(=O)COc2cc(F)c(-n3nnc4c(cnn4CCC)c3=O)cc21 | 5.6

System: Amaranthus retroflexus
Test: Herbicidal activity against Amaranthus retroflexus assessed as inhibition of fresh weed plant weight at 187.5 g/ha using post-emergence treatment protocol
Format: functional
In short: as §1

Row | SMILES | inhibition at 187.5 g/ha [%]
9 | C#CCN1C(=O)COc2cc(F)c(-n3nnc4c(cnn4CCC)c3=O)cc21 | 14.6

System: Brassica rapa subsp. oleifera
Test: Herbicidal activity against Brassica rapa subsp. oleifera assessed as inhibition of fresh weed plant weight at 750 g/ha using post-emergence treatment protocol
Format: functional
In short: as §1

Row | SMILES | inhibition at 750 g/ha [%]
10 | C#CCN1C(=O)COc2cc(F)c(-n3nnc4c(cnn4CCC)c3=O)cc21 | 70.3

System: Echinochloa crus-galli
Test: Herbicidal activity against Echinochloa crus-galli (barnyard grass) assessed as inhibition of fresh weed plant weight at 187.5 g/ha using pre-emergence treatment protocol
Format: functional
In short: as §1

Row | SMILES | inhibition at 187.5 g/ha [%]
11 | C#CCN1C(=O)COc2cc(F)c(-n3nnc4c(cnn4CCC)c3=O)cc21 | 43.7

System: Amaranthus retroflexus
Test: Herbicidal activity against Amaranthus retroflexus assessed as inhibition of fresh weed plant weight at 750 g/ha using post-emergence treatment protocol
Format: functional
In short: as §1

Row | SMILES | inhibition at 750 g/ha [%]
12 | C#CCN1C(=O)COc2cc(F)c(-n3nnc4c(cnn4CCC)c3=O)cc21 | 87.8

System: Digitaria sanguinalis
Test: Herbicidal activity against Digitaria sanguinalis (hairy crabgrass) assessed as inhibition of fresh weed plant weight at 1500 g/ha using pre-emergence treatment protocol
Format: functional

Row | SMILES | inhibition at 1500 g/ha [%]
13 | C#CCN1C(=O)COc2cc(F)c(-n3nnc4c(cnn4CCC)c3=O)cc21 | 100

System: Digitaria sanguinalis
Test: Herbicidal activity against Digitaria sanguinalis (hairy crabgrass) assessed as inhibition of fresh weed plant weight at 187.5 g/ha using pre-emergence treatment protocol
Format: functional

Row | SMILES | inhibition at 187.5 g/ha [%]
14 | C#CCN1C(=O)COc2cc(F)c(-n3nnc4c(cnn4CCC)c3=O)cc21 | 80.4

System: Amaranthus retroflexus
Test: Herbicidal activity against Amaranthus retroflexus assessed as inhibition of fresh weed plant weight at 1500 g/ha using post-emergence treatment protocol
Format: functional
In short: as §1

Row | SMILES | inhibition at 1500 g/ha [%]
15 | C#CCN1C(=O)COc2cc(F)c(-n3nnc4c(cnn4CCC)c3=O)cc21 | 99.6

System: Brassica rapa subsp. oleifera
Test: Herbicidal activity against Brassica rapa subsp. oleifera assessed as inhibition of fresh weed plant weight at 375 g/ha using pre-emergence treatment protocol
Format: functional

Row | SMILES | inhibition at 375 g/ha [%]
16 | C#CCN1C(=O)COc2cc(F)c(-n3nnc4c(cnn4CCC)c3=O)cc21 | 67.9

System: Amaranthus retroflexus
Test: Herbicidal activity against Amaranthus retroflexus assessed as inhibition of fresh weed plant weight at 187.5 g/ha using pre-emergence treatment protocol
Format: functional

Row | SMILES | inhibition at 187.5 g/ha [%]
17 | C#CCN1C(=O)COc2cc(F)c(-n3nnc4c(cnn4CCC)c3=O)cc21 | 37.7

System: Brassica rapa subsp. oleifera
Test: Herbicidal activity against Brassica rapa subsp. oleifera assessed as inhibition of fresh weed plant weight at 1500 g/ha using post-emergence treatment protocol
Format: functional
In short: as §1

Row | SMILES | inhibition at 1500 g/ha [%]
18 | C#CCN1C(=O)COc2cc(F)c(-n3nnc4c(cnn4CCC)c3=O)cc21 | 90.7

System: Echinochloa crus-galli
Test: Herbicidal activity against Echinochloa crus-galli (barnyard grass) assessed as inhibition of fresh weed plant weight at 375 g/ha using post-emergence treatment protocol
Format: functional
In short: as §1

Row | SMILES | inhibition at 375 g/ha [%]
19 | C#CCN1C(=O)COc2cc(F)c(-n3nnc4c(cnn4CCC)c3=O)cc21 | 19

System: Digitaria sanguinalis
Test: Herbicidal activity against Digitaria sanguinalis (hairy crabgrass) assessed as inhibition of fresh weed plant weight at 187.5 g/ha using post-emergence treatment protocol
Format: functional
In short: as §1

Row | SMILES | inhibition at 187.5 g/ha [%]
20 | C#CCN1C(=O)COc2cc(F)c(-n3nnc4c(cnn4CCC)c3=O)cc21 | 0

System: Digitaria sanguinalis
Test: Herbicidal activity against Digitaria sanguinalis (hairy crabgrass) assessed as inhibition of fresh weed plant weight at 750 g/ha using pre-emergence treatment protocol
Format: functional

Row | SMILES | inhibition at 750 g/ha [%]
21 | C#CCN1C(=O)COc2cc(F)c(-n3nnc4c(cnn4CCC)c3=O)cc21 | 93.5

System: Echinochloa crus-galli
Test: Herbicidal activity against Echinochloa crus-galli (barnyard grass) assessed as inhibition of fresh weed plant weight at 750 g/ha using post-emergence treatment protocol
Format: functional
In short: as §1

Row | SMILES | inhibition at 750 g/ha [%]
22 | C#CCN1C(=O)COc2cc(F)c(-n3nnc4c(cnn4CCC)c3=O)cc21 | 61

System: Digitaria sanguinalis
Test: Herbicidal activity against Digitaria sanguinalis (hairy crabgrass) assessed as inhibition of fresh weed plant weight at 375 g/ha using pre-emergence treatment protocol
Format: functional

Row | SMILES | inhibition at 375 g/ha [%]
23 | C#CCN1C(=O)COc2cc(F)c(-n3nnc4c(cnn4CCC)c3=O)cc21 | 91.3

System: Amaranthus retroflexus
Test: Herbicidal activity against Amaranthus retroflexus assessed as inhibition of fresh weed plant weight at 1500 g/ha using pre-emergence treatment protocol
Format: functional

Row | SMILES | inhibition at 1500 g/ha [%]
24 | C#CCN1C(=O)COc2cc(F)c(-n3nnc4c(cnn4CCC)c3=O)cc21 | 100

System: Brassica rapa subsp. oleifera
Test: Herbicidal activity against Brassica rapa subsp. oleifera assessed as inhibition of fresh weed plant weight at 375 g/ha using post-emergence treatment protocol
Format: functional
In short: as §1

Row | SMILES | inhibition at 375 g/ha [%]
25 | C#CCN1C(=O)COc2cc(F)c(-n3nnc4c(cnn4CCC)c3=O)cc21 | 64.6

System: Brassica rapa subsp. oleifera
Test: Herbicidal activity against Brassica rapa subsp. oleifera assessed as inhibition of fresh weed plant weight at 1500 g/ha using pre-emergence treatment protocol
Format: functional

Row | SMILES | inhibition at 1500 g/ha [%]
26 | C#CCN1C(=O)COc2cc(F)c(-n3nnc4c(cnn4CCC)c3=O)cc21 | 98.1

System: Echinochloa crus-galli
Test: Herbicidal activity against Echinochloa crus-galli (barnyard grass) assessed as inhibition of fresh weed plant weight at 1500 g/ha using post-emergence treatment protocol
Format: functional
In short: as §1

Row | SMILES | inhibition at 1500 g/ha [%]
27 | C#CCN1C(=O)COc2cc(F)c(-n3nnc4c(cnn4CCC)c3=O)cc21 | 91.5

System: Echinochloa crus-galli
Test: Herbicidal activity against Echinochloa crus-galli (barnyard grass) assessed as inhibition of fresh weed plant weight at 187.5 g/ha using post-emergence treatment protocol
Format: functional
In short: as §1

Row | SMILES | inhibition at 187.5 g/ha [%]
28 | C#CCN1C(=O)COc2cc(F)c(-n3nnc4c(cnn4CCC)c3=O)cc21 | 0.5

System: Amaranthus retroflexus
Test: Herbicidal activity against Amaranthus retroflexus assessed as inhibition of fresh weed plant weight at 375 g/ha using pre-emergence treatment protocol
Format: functional

Row | SMILES | inhibition at 375 g/ha [%]
29 | C#CCN1C(=O)COc2cc(F)c(-n3nnc4c(cnn4CCC)c3=O)cc21 | 73.8

System: Brassica rapa subsp. oleifera
Test: Herbicidal activity against Brassica rapa subsp. oleifera assessed as inhibition of fresh weed plant weight at 750 g/ha using pre-emergence treatment protocol
Format: functional

Row | SMILES | inhibition at 750 g/ha [%]
30 | C#CCN1C(=O)COc2cc(F)c(-n3nnc4c(cnn4CCC)c3=O)cc21 | 82.1

System: Echinochloa crus-galli
Test: Herbicidal activity against Echinochloa crus-galli (barnyard grass) assessed as inhibition of fresh weed plant weight at 750 g/ha using pre-emergence treatment protocol
Format: functional

Row | SMILES | inhibition at 750 g/ha [%]
31 | C#CCN1C(=O)COc2cc(F)c(-n3nnc4c(cnn4CCC)c3=O)cc21 | 87

System: Brassica rapa subsp. oleifera
Test: Herbicidal activity against Brassica rapa subsp. oleifera assessed as inhibition of fresh weed plant weight at 187.5 g/ha using pre-emergence treatment protocol
Format: functional

Row | SMILES | inhibition at 187.5 g/ha [%]
32 | C#CCN1C(=O)COc2cc(F)c(-n3nnc4c(cnn4CCC)c3=O)cc21 | 63.4
